Screening results from PubChem BioAssay.
ROMK primary = ROMK potassium channel modulators, primary screen, cell-based, thallium flux, MLSMR library; AID 1918, 2009; Tet-inducible ROMK, thallium flux fluorescence; actives lie on both sides; 2% of 130,000 active; B-score at 10 µM; ATP-sensitive inward rectifier potassium channel 1 (Homo sapiens), P48048;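 active = signal ratio slope over the read window, or its plate-corrected B-score, at least 3 SD from the plate mean, either direction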;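 note: B-score of the F/F0 ratio slope over 7 to 12 s after thallium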
ABCG2 block = ABCG2 efflux pump inhibitors, primary screen, multiplex with ABCB1, IgMXP3 cells, flow cytometry. Broad substrate specificity ATP-binding cassette transporter ABCG2 (Homo sapiens), Q9UNQ0. JC-1 efflux. inhibition, % at 6.6 µM. 0.1% of 190,000 active;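 active = inhibition above 80%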;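 note: 0% = DMSO and 100% = nicardipine control wells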
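Read-out basis: Efflux inhibition in percent versus controls | Test system: ABCG2 IgMXP3 and barcoded ABCB1 CCRF-Adr cell mix | Quantity: 3 million cells/mL in well | Schedule: 10 min at 25 °C | Control set: Nicardipine as high control, DMSO as low control | Reagent: JC-1 as fluorescent efflux pump substrate | Signal: Flow cytometry of retained JC-1 fluorescence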
PMI act = activators of human PMI, primary screen, biochemical, fluorescence intensity, near-Km mannose 6-phosphate; Mannose-6-phosphate isomerase (Homo sapiens), P34949; purified human PMI, coupled resazurin fluorescence, 20 min; stronger effect = higher value; 1 = vehicle control, 0 substrate-free wells; activation factor at 20 µM; 0.005% of 190,000 active; AID 1214, 2008;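 active = activation factor of 2 or more at 20 µM, relative to plate controls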
PMI act satM6P = human PMI activators, high substrate, primary screen, biochemical, fluorescence intensity, near-saturating mannose 6-phosphate; Mannose-6-phosphate isomerase (Homo sapiens), P34949; coupled PMI enzyme assay, resazurin fluorescence, 20 min; stronger effect = higher value; 1 = untreated enzyme, 0 = substrate-free blank; AID 1216, 2008; activation factor at 20 µM; 0.34% of 190,000 active;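 active = activation factor of 2 or more at 20 µM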
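Test system: human phosphomannose isomerase with PGI, G6PDH, diaphorase coupling enzymes; Amount: PMI at 15 ng/mL final; Reagent: Mannose-6-phosphate 1.0 mM (near-saturating) plus 0.22 mM NADP+; Timing: 20 min, room temperature; Technique: resorufin fluorescence at Ex 544/Em 590 nm; Dosing: 20 µM single dose.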
Cl transport mod = KCC2 cotransporter modulators, thallium flux, primary screen, cell-based, HEK293 KCC2, FluoZin-2 fluorescence, MLSMR | KCC2 cells, thallium flux FluoZin-2 fluorescence | B-score of Tl+ flux slope (higher = more flux/activation; lower = inhibition) at 10 µM | 2.2% of 190,000 active | Solute carrier family 12 member 5 (Homo sapiens), Q9H2X9;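 active = thallium flux slope and its plate-corrected score both differing from the plate sample mean at a set confidence after two filtering rounds, in either direction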;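 note: slope of fluorescence scaled to starting intensity during 10 to 20 s after thallium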
ABCB1 inh = ABCB1 efflux pump inhibitors, primary screen, cell-based, multiplex, flow cytometry, ABCG2 counter-screen | CCRF-Adr cells, JC-1 efflux | ATP-dependent translocase ABCB1 (Homo sapiens), P08183 | 0.067% of 190,000 active | inhibition, % at 6.6 µM; in the data active = inhibition above about 40%;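 note: 0% = vehicle and 100% = reference inhibitor; higher value means more JC-1 retained so stronger ABCB1 efflux block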
Target sequence (P08183 whole entry, looked up): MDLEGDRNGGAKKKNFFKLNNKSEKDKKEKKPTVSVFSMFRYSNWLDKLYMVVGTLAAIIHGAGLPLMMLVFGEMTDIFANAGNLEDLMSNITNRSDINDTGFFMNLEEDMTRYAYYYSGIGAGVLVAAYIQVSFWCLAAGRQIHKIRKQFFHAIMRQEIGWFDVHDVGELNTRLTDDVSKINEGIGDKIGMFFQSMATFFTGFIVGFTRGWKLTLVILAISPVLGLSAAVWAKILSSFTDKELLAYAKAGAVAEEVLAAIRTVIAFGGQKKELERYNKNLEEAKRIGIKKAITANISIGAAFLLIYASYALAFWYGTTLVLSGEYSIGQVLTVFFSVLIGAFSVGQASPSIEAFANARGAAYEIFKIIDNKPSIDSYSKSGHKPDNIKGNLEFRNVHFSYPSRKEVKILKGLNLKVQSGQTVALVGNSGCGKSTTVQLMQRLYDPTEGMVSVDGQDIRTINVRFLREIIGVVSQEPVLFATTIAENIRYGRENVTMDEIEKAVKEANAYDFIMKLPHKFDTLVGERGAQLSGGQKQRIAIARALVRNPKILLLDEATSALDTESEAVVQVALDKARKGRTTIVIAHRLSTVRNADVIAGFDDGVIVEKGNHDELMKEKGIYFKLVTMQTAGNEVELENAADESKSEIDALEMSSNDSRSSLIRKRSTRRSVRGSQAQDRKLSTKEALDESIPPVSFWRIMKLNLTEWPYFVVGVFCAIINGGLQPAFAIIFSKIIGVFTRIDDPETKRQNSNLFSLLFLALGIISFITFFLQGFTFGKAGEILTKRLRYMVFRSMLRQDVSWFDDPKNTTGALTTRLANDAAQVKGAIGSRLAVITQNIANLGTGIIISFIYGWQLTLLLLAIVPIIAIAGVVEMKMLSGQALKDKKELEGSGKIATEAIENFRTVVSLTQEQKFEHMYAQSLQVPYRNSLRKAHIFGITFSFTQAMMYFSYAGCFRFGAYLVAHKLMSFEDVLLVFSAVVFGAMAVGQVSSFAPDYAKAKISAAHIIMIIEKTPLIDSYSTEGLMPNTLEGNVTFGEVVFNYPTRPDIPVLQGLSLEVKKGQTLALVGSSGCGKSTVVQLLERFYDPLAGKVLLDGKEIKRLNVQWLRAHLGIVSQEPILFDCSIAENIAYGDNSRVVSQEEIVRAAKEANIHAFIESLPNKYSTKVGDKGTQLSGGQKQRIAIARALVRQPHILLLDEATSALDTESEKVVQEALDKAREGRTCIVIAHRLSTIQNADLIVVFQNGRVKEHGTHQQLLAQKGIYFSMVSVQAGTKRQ
* marks the source's active call; other numbers are inactive results; . = no result given. In the library only some 3.3% were active in any assay of this set; here they are far more common.

SMILES	ROMK primary	ABCG2 block	PMI act	PMI act satM6P	Cl transport mod	ABCB1 inh
COc1ccc(CCn2c(C(C)C)nc3c(c(=O)c4ccccc4n3C)c2=O)cc1	.	27.9	1	0.9	-4.25*	5.2
O=C(c1ccccc1F)N1CCN(c2ccc([N+](=O)[O-])cc2-n2cccc2)CC1	0.0143	.	.	.	-0.982	.
O=C(c1ccc(Br)o1)N1CCc2ccccc21	0.00284	2.2	1	1	-1.17	0.2
O=C(NCc1ccco1)c1ccc2ccccc2n1	-1.29	1.3	0.9	0.9	.	0.0
CCSc1ccc2nnc(-c3cccc(F)c3)n2n1	-1.94	6.6	1	2*	-2.65	0.2
CC(=O)c1c(C)[nH]c(C(=O)N2CCc3ccccc32)c1C	0.217	1.0	0.9	1	.	-2.5
Cc1ccc(-c2nc(Nc3cccc(C)c3)sc2CC(=O)O)cc1	.	-0.5	1.2	1	-4.19*	-0.3
Cc1cccc(NC(=S)NC(=O)c2cccs2)n1	.	5.9	0.9	0.9	18*	0.6
O=c1cc(CN2CCCc3ccccc32)nc2sccn12	-0.981	-0.5	1.8	2.1*	0.984	-0.8
CCn1c(C)nc2cc(C(=O)NNC(=O)Nc3ccc(Cl)cc3)ccc21	-0.007	-2.0	1.9	2.8*	-1.45	0.4
NS(=O)(=O)c1ccc(NC(=O)COc2ccc(C(=O)c3ccc(F)cc3)cc2)cc1	.	.	.	.	1.28	.
S=c1[nH]nc(-c2cccs2)n1Cc1ccccc1	-0.669	-0.3	0.9	1	0.433	-0.1
S=C(Nc1cccc2ccccc12)N1CCN(c2ncccn2)CC1	.	0.1	0.9	0.7	0.0328	0.2
COc1ccc(/C(C)=N/Nc2ccc(F)cc2F)c(O)c1	1.67	0.9	1.7	2.5*	0.673	-0.1
COc1ccc(NC(=O)C(=O)NNC(=O)c2cccs2)c(OC)c1	0.652	1.1	0.9	0.9	10.8*	0.3
Cc1nnc(SCc2ccc(F)cc2)n1NC/C=C/c1ccccc1	.	1.0	0.9	0.9	-4.67*	0.0
Cc1ccc(N2CN=c3s/c(=C\c4ccccn4)c(=O)n3C2)cc1	.	46.9	1	1	0.0757	1.0
CCOc1nc(CC)nc(NC(=O)NS(=O)(=O)c2ccccc2Cl)n1	-0.644	-8.4	1	1	.	2.7
Cc1ccc(C2c3c(oc4ccccc4c3=O)C(=O)N2c2nnc(C(C)C)s2)o1 (centres undefined)	.	13.6	1	1	-1.37	1.6
S=c1nc(-c2ccccc2)[nH]c2ccccc12	7.33*	-1.9	1	1.1	39.6*	-0.6
COC(CN1C(=O)C(=O)/C(=C(/O)c2ccccc2)C1c1ccccn1)OC (centres undefined)	0.156	1.2	1	1	-0.317	0.9
Cc1ccc(/C=N/NC(=S)N2CCOCC2)cc1	1.18	3.2	0.9	0.9	31.9*	0.7
Cc1ccc(NC(=S)NC(NC(=O)c2ccccc2C)C(Cl)(Cl)Cl)c(C)c1 (centres undefined)	.	0.1	0.8	0.9	-2.41	0.1
O=C(Nc1ccccc1N1CCCC1)c1ccco1	.	2.4	1.4	1.2	-0.00596	0.6
C=CCC1(/C=N/O)CCOC(C)(C)C1 (centres undefined)	.	.	.	.	0.13	.
SMILES	ROMK primary	ABCG2 block	PMI act	PMI act satM6P	Cl transport mod	ABCB1 inh
CCOC(=O)N1CCC(NC(=O)c2ccc3c(Cl)c4c(nc3c2)CCCC4)CC1	-2.53*	8.7	1	0.9	0.151	2.5
O=C(N/N=C/c1cc(Cl)ccc1O)c1ccccc1Br	0.738	2.8	0.9	1.2	-0.989	0.0
CC(=O)/C(=N\Nc1ccc(C)cc1)N1CCOCC1	.	-0.8	1.5	2.6*	0.165	-0.3
COc1ccc(NC(=O)C(=O)NNC(=O)c2cccs2)cc1	.	32.6	0.8	0.9	12.5*	0.0
C=CCc1ccc(O)c(-c2ccc(O)c(CC=C)c2)c1	.	5.6	0.7	0.8	0.333	0.3
O=C(CCc1nc2ccccc2s1)OCC(=O)c1ccc[nH]1	1.29	0.6	1	1	1	-0.1
CCC(=O)c1cc(F)c(N2CCN(S(=O)(=O)c3ccc(C)cc3)CC2)cc1C	.	1.2	0.9	0.8	0.989	0.5
CC1CCN(C(=S)NC(=O)c2ccccc2)CC1	0.0194	2.9	1.1	1	36.4*	0.4
CCn1cc(Cl)c(C(=O)Nc2ccccc2C(N)=O)n1	-1.26	3.5	1	0.9	-0.649	0.0
COc1cccc(C2SCC(=O)N2c2ccc(Br)cc2)c1OC (centres undefined)	0.0906	7.0	1.7	2.2*	-0.567	4.6
O=c1[nH]c(Cc2ccccn2)nc2scc(-c3ccccc3Cl)c12	0.542	-1.3	1.8	2.1*	-0.639	0.0
CC(=O)NC(=S)Nc1ccc(NC(=O)c2cccnc2Cl)cc1	.	.	.	.	0.0426	.
CCOC(=O)/C(C#N)=C1\C(=O)N(Cc2ccccc2)c2ccccc21	.	.	.	.	0.784	.
CC1(C)CC(=O)c2c(Cc3ccccc3)n[nH]c2C1	.	2.0	1	1	-0.484	0.3
C=CCNC(=S)Nc1sc2c(c1C(=O)OCC)CC(C(C)C)OC2 (centres undefined)	.	2.1	0.9	1	31.9*	0.1
CC1CCCC(n2c(=S)[nH]c3ccccc3c2=O)C1C (centres undefined)	.	1.8	0.9	0.9	28.7*	0.8
Cc1cc(C)n2nc(SCC(=O)c3ccccc3)nc2n1	0.338	36.1	1	0.9	0.299	0.3
COc1ccc(C(=O)NC(=S)NC(C)(C)C)cc1Br	.	30.0	0.8	0.8	4.05*	0.5
Cc1ccc(-c2csc3nc[nH]c(=S)c23)cc1C	.	-3.4	1	1.1	43.2*	-0.8
CCOc1cccc2sc(NN)nc12	0.0172	-1.8	1.6	2.2*	1.11	-1.0
O=C(NC(=S)Nc1ccccc1)c1csnn1	.	0.4	1.1	1.1	43.4*	-0.8
COc1ccc(OCC(=O)NNC(=O)C(=O)Nc2ccc(C)cc2)cc1	0.000814	0.0	1	0.9	21.9*	0.1
COc1ccc(-n2ncc3c(NCc4ccccn4)ncnc32)cc1	0.552	9.9	0.8	0.8	0.392	1.2
